# Shown is part of a subset that was picked to be rich in hits.
# HUVEC inhibit = inhibitors of human endothelial cell proliferation | HUVEC proliferation, CellTiter-Glo luminescence, 72 h; hits give low values | viability, % at 10 µM (by protocol) | hit rate 1.1% among 86,000 | AID 648;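 active = viability at or below 30%; inactive = viability above 30%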;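 also: 100% = median luminescence of DMSO-only cell control wells on each plate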
# bCat KO growth = beta-catenin-lacking colon tumor cell growth suppression; hit rate 1.5% among 140,000; HCT116 beta-catenin knockout viability, CellTiter-Glo, 60 h; hits give low values; viability, % at 10 µM;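 active = viability at or under a set limit, the compound median less 4 SD, cut at about 6% in these data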;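 also: 0% = Hyamine 1622 control at 20 µM and 100% = untreated cell control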
# H69AR inhibit = blocks growth of human H69AR lung tumor cells. H69AR lung tumor viability, ATP luminescence, 72 h; hits give low values. viability, % at 10 µM. hit rate 6% among 85,000;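 active = viability at or below 40%; inactive = viability above 40%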;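 also: multidrug resistant small cell line overexpressing MRP-1 efflux transporter; 100% = mean luminescence of untreated control wells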
# Lung fibro prol = blocks proliferation of human lung fibroblasts | LL 47 human lung fibroblast viability, ATP luminescence; hits give low values | viability, % at 10 µM | hit rate 1.1% among 85,000 | AID 719;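 active = viability at or below 50% in the single dose screen; inactive = viability above 50%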;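 also: compound exposure lasted 72 h before the ATP readout; 100% = median luminescence of untreated cell-only wells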
#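 Material: Human LL 47 lung fibroblast cells | Input: 1,150 cells/well | Buffer or medium: IMEM plus 15% FBS | Compound dosing: 0.1% DMSO in all compound wells | Times: Overnight cell rest, 72 h compound treatment at 37 °C | Signal: CellTiter-Glo luminescence measuring cellular ATP | Measure: % viability versus median cells-only luminescence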
# PTEN del growth = suppresses growth of cells with PTEN deletion | hit rate 1.2% among 140,000 | AID 827 | viability, % at 10 µM | HCT116 PTEN-null viability, CellTiter-Glo, 60 h; hits give low values;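 active = viability at or below a set limit, 4 SD under the median of all tested compounds, cut at about 3.7% in these data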;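 also: PTEN knockout HCT116 line with beta catenin targeted HCT116 as companion control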
# Active calls of the source: *; / = no result given.
SMILES,HUVEC inhibit,bCat KO growth,H69AR inhibit,Lung fibro prol,PTEN del growth
CCN(/N=C/c1cccs1)c1cc(=O)n(C)c(=O)[nH]1,35,85,96,103,92
COc1ccc(NC(=O)[C@@H](NC(=O)c2ccccc2)C(C)C)cc1S(=O)(=O)N1CCCCC1,/,94,/,/,92
COc1cc(Cl)cc2c1Sc1ccccc1/C2=C/CCN(C)C,4.1*,2.2*,2.7*,96,4
COc1ccc(-c2c(-c3ccc(O)cc3O)n[nH]c2C)cc1OC,67,41,21*,80,32
CCCCCCCCC(=O)N/N=C/c1ccccn1,/,40,/,/,56
N#C/C(C(N)=O)=c1/ccc2c(c1)N1C3=C(CCCC3)CC3CCCCC31N=2 (stereo not drawn),44,10,1.9*,88,9
COc1ccc(NC(=O)c2cccs2)cc1OC,97,103,107,106,81
COc1ccc(/C=C(/C(=O)c2ccc(Cl)cc2Cl)n2cncn2)cc1,/,83,/,/,82
COc1ccc(F)cc1S(=O)(=O)Nc1cccc(C(=O)O)c1,/,90,/,/,95
CC(=O)N(C(C)=O)c1c(C#N)c(C)n(-c2ccccc2)c1C(=O)c1ccccc1,96,106,55,93,105
c1ccc(CN2c3ccccc3-c3nc4ccccc4n3C2c2ccccn2)cc1 (stereo not drawn),74,69,32*,80,59
Cn1cc(C2NC(=O)c3c(sc4c3CCCC4)N2)c2ccccc21 (stereo not drawn),85,/,28*,91,/
CN1CCc2nc3ccc(Cl)cc3c(-c3ccccc3Cl)c2C1,/,78,/,/,72
O=C1C=CC(O)(c2cc(=O)c3c(O)cc(O)cc3o2)C=C1,/,1.1*,/,/,1.3*
CCOc1cc2[nH]c(=S)n(CCC(=O)N3CCc4ccccc4C3)c(=O)c2cc1OCC,77,53,28*,78,49
COc1ccc(/C=C2\CCc3ccccc3C2=O)cc1Cn1nc(C)cc1C,87,17,15*,80,12
CCOc1ccc(S(=O)(=O)N2CCN(c3ccc(OC)cc3)CC2)c2cccnc12,96,82,35*,96,95
CCN(C(=O)CSc1nnc2c3ccccc3n(CC)c2n1)C1CCS(=O)(=O)C1 (stereo not drawn),/,91,/,/,96
Cc1[nH]c2ccccc2c1C(=O)/C=C\c1ccccc1Cl,/,57,/,/,68
CC1=C(C(=O)Nc2cc(-c3cccc(F)c3)[nH]n2)C2(CCCCC2)OC1=O,77,58,32*,76,74
CCCCOc1ccc(-c2nc(=S)[nH][nH]2)cc1,80,101,19*,106,104
COc1cc(NC(=O)c2cc3c(C)nc4ccccc4c3o2)cc(OC)c1OC,52,75,35*,88,62
Cc1cc(NC(=S)NC(=O)C2CC2)ccc1Br,/,79,/,/,73
O=C1CC(c2ccc(F)cc2)Sc2nc(C34CC5CC(CC(C5)C3)C4)nn21 (stereo not drawn),/,94,/,/,79
C/C(=N\O)C(=O)C(CN1CCCCC1)CN1CCCCC1,74,100,0.4*,15*,82
SMILES,HUVEC inhibit,bCat KO growth,H69AR inhibit,Lung fibro prol,PTEN del growth
COc1ccc(O)c(-c2cc(-c3cccc(Br)c3)n[nH]2)c1,43,14,36*,96,37
CCn1nc([N+](=O)[O-])c(C(C#N)c2nc3ccccc3n2C)c(Cl)c1=O (stereo not drawn),/,83,/,/,87
CC(C)n1cc(/C=C2\NC(=O)N(c3cccc(Cl)c3)C2=O)c2ccccc21,65,30,15*,89,26
CCn1cc(C(=O)O)c(=O)c2cc(F)c(N/N=C/c3ccccc3[N+](=O)[O-])cc21,/,4.1*,/,/,5
CCOc1ccc(C(=O)NC(=S)Nc2cccc(NC(=O)c3ccco3)c2)cc1[N+](=O)[O-],/,82,/,/,90
CCC1CCC2(CC1)NNC(=S)NN2,/,74,/,/,81
COC(=O)C1=C(C)NC(=O)/C1=C\c1cc(C)n(-c2c(C)cccc2C)c1C,27*,76,46,60,69
Cc1ccc(-n2nc3ccc(NC(=O)c4ccc5c(c4)OCO5)cc3n2)cc1,93,93,45,110,97
CCOC(=O)COc1ccc(S(=O)(=O)Nc2ccc(C)cc2)cc1,11*,97,94,16*,93
O=C(Cc1ccc(-n2cccc2)cc1)NCc1cccs1,67,18,29*,61,23
COc1ccc(C(=O)N[C@H](C(=O)OCc2cc(=O)oc3cc(C)ccc23)C(C)C)cc1,/,80,/,/,78
CC(C)N(C(=O)COC(=O)CNC(=O)c1ccc(Br)cc1)c1ccccc1,/,83,/,/,100
CC1CCCCC1n1c(=S)[nH]c2ccccc2c1=O (stereo not drawn),82,82,18*,82,87

# High-throughput results deposited in PubChem BioAssay by SRMLSC.
